Results as given in ChEMBL document CHEMBL4257488, “Synthesis and evaluation of nuciferine and roemerine enantiomers as 5-HT2 and α1 receptor antagonists” (Medchemcomm, 2018).

Columns and labels:
[1] = molecular target: T1, 5-hydroxytryptamine receptor 2C (Homo sapiens) (UniProt P28335); test: Antagonist activity at human 5-HT2C receptor expressed in HEK293 cells assessed as inhibition of serotonin-induced receptor activation preincubated for 15 mins followed by serotonin addition and measured after 1 hr by TGFalpha shedding assay; assay type: functional, cell-based
T1 sequence (whole entry): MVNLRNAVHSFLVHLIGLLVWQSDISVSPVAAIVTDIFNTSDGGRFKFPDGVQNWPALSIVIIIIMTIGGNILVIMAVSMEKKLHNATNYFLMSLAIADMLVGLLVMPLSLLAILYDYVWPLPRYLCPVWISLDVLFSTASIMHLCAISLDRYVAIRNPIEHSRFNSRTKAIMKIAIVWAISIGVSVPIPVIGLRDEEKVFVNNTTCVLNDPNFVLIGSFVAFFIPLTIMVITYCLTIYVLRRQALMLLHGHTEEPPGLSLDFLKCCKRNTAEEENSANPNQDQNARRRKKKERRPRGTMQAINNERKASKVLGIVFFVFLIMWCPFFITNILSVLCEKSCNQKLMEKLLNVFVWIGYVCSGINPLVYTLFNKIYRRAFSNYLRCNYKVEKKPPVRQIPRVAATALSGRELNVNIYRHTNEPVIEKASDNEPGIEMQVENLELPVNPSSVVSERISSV
Method in brief: (§1)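 HEK293 cells were co-transfected with the receptor construct and alkaline phosphatase-tagged TGFα, then seeded in HBSS. Cells were pretreated 15 min with compound (0.1 nM–30 µM final), then given serotonin at final 1 µM (5-HT2A) or 0.1 µM (5-HT2B, 5-HT2C) for 1 h at 37 °C. Readout was supernatant/total AP activity (p-nitrophenol, 405 nm), normalised to maximal agonist response, in triplicate. Kb came from IC50 via the modified Gaddum equation.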

[2] = molecular target: Serotonin 2 receptors; 5-HT2a & 5-HT2c (Homo sapiens) (UniProt P28223+P28335); test: Selectivity ratio of Kb for human 5-HT2C receptor to Kb for human 5-HT2A receptor
Chain of Serotonin 2 receptors; 5-HT2a & 5-HT2c (Homo sapiens) (P28223 whole entry, looked up, one chain of several): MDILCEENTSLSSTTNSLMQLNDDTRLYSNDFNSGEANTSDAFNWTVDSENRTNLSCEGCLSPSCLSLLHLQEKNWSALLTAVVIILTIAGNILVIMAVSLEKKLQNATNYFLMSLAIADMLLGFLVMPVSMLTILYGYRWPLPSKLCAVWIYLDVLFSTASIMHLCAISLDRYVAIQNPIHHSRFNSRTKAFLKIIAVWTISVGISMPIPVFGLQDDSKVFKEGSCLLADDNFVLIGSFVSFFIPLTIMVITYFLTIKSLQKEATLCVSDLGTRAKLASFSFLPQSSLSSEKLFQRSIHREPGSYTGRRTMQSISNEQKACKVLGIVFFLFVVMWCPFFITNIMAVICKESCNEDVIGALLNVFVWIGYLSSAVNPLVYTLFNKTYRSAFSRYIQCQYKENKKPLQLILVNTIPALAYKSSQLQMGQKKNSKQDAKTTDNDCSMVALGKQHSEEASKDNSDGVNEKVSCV
Method in brief: (§2)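 Ratio of the Kb at receptor Y to the Kb at receptor X. Each Kb came from TGFα-shedding antagonist curves in transfected HEK293 cells, converted from IC50 with the modified Gaddum equation IC50/([A]/EC50 − 1).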

[3] = molecular target: 5-hydroxytryptamine receptor 2A (Homo sapiens) (UniProt P28223); test: Antagonist activity at human 5-HT2A receptor expressed in HEK293 cells assessed as inhibition of serotonin-induced receptor activation preincubated for 15 mins followed by serotonin addition and measured after 1 hr by TGFalpha shedding assay; assay type: functional, cell-based
Chain of 5-hydroxytryptamine receptor 2A (Homo sapiens) (P28223 whole entry): as the sequence (P28223 whole entry, looked up, one chain of several) above
Method in brief: as §1, with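 “°C.” for “°C. Readout was supernatant/total AP activity (p-nitrophenol, 405 nm), normalised to maximal agonist response, in triplicate.”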

Homo sapiens [4] = organism: Homo sapiens; test: Selectivity ratio of Kb for human adrenergic alpha1B receptor to Kb for human adrenergic alpha1A receptor; method in brief: as §2
[5] = molecular target: T2, Alpha-1D adrenergic receptor (Homo sapiens) (UniProt P25100); test: Antagonist activity at human adrenergic alpha1D receptor expressed in HEK293 cells assessed as inhibition of noradrenaline-induced receptor activation preincubated for 15 mins followed by noradrenaline addition and measured after 1 hr by TGFalpha shedding assay
T2 sequence (whole entry): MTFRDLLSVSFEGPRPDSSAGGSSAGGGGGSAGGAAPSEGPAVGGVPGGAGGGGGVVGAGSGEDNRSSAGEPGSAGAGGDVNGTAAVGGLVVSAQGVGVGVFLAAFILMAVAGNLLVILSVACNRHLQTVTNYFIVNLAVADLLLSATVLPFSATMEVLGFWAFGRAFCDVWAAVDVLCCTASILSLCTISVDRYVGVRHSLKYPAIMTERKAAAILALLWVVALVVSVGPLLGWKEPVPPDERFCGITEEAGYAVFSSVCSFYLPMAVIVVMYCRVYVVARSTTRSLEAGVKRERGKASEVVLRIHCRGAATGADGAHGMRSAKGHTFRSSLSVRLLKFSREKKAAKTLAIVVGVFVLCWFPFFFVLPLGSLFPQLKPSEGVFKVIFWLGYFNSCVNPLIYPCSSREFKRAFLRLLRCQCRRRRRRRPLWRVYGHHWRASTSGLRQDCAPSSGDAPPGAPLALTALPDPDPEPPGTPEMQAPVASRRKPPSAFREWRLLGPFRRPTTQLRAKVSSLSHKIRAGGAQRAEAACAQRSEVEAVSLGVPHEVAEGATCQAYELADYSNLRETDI

Homo sapiens [6] = organism: Homo sapiens; test: Selectivity ratio of Kb for human 5-HT2B receptor to Kb for human 5-HT2A receptor; method in brief: as §2
[7] = molecular target: T3, Alpha-1A adrenergic receptor (Homo sapiens) (UniProt P35348); test: Antagonist activity at human adrenergic alpha1A receptor expressed in HEK293 cells assessed as inhibition of noradrenaline-induced receptor activation preincubated for 15 mins followed by noradrenaline addition and measured after 1 hr by TGFalpha shedding assay
T3 sequence (whole entry): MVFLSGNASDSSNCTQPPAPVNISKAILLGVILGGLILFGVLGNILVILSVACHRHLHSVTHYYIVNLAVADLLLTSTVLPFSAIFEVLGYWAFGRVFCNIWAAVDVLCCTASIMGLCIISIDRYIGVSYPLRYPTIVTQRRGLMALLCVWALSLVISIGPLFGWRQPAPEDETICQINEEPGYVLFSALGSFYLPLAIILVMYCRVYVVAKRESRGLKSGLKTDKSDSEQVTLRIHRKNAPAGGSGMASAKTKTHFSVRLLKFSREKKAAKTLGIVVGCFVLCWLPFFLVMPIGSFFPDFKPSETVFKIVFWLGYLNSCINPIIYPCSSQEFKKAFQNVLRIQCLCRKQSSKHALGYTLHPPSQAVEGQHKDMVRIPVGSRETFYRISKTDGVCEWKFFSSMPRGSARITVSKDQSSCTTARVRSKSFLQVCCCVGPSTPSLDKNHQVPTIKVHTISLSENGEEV

[8] = molecular target: T4, Alpha-1B adrenergic receptor (Homo sapiens) (UniProt P35368); test: Antagonist activity at human adrenergic alpha1B receptor expressed in HEK293 cells assessed as inhibition of noradrenaline-induced receptor activation preincubated for 15 mins followed by noradrenaline addition and measured after 1 hr by TGFalpha shedding assay
T4 sequence (whole entry): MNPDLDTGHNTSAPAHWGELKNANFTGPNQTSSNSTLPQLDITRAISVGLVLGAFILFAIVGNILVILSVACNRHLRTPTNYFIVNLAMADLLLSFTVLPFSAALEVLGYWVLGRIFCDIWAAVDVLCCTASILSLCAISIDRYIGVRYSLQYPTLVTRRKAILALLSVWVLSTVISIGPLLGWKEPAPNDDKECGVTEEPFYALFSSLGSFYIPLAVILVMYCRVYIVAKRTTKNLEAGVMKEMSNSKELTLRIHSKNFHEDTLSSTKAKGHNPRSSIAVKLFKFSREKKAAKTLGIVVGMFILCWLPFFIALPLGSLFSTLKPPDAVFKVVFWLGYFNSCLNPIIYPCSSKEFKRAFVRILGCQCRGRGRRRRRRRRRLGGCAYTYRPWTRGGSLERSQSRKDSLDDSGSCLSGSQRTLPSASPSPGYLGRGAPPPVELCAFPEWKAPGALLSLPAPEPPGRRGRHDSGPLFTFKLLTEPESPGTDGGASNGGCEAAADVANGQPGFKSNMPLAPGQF

[9] = molecular target: 5-hydroxytryptamine receptor 2B (Homo sapiens) (UniProt P41595); test: Antagonist activity at human 5-HT2B receptor expressed in HEK293 cells assessed as inhibition of serotonin-induced receptor activation preincubated for 15 mins followed by serotonin addition and measured after 1 hr by TGFalpha shedding assay; assay type: functional, cell-based
Chain of 5-hydroxytryptamine receptor 2B (Homo sapiens) (P41595 whole entry): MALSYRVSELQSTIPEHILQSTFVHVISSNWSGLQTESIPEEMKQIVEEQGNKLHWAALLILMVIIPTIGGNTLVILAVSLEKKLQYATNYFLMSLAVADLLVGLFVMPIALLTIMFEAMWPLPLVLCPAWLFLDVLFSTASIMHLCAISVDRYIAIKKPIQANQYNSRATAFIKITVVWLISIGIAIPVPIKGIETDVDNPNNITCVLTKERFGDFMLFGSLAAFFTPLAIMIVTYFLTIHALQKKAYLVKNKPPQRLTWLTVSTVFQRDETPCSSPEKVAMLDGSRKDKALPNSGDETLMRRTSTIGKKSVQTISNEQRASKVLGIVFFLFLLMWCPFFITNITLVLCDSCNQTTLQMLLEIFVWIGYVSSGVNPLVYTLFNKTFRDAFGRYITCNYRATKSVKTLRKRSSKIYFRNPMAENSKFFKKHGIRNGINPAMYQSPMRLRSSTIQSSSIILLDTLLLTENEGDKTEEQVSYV
Method in brief: as §1, with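 “°C.” for “°C. Readout was supernatant/total AP activity (p-nitrophenol, 405 nm), normalised to maximal agonist response, in triplicate.”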

Homo sapiens [10] = organism: Homo sapiens; test: Selectivity ratio of Kb for human 5-HT2B receptor to Kb for human 5-HT2C receptor; method in brief: as §2
Homo sapiens [11] = organism: Homo sapiens; test: Selectivity ratio of Kb for human adrenergic alpha1A receptor to Kb for human 5-HT2A receptor; method in brief: as §2
Homo sapiens [12] = organism: Homo sapiens; test: Selectivity ratio of Kb for human adrenergic alpha1D receptor to Kb for human adrenergic alpha1B receptor; method in brief: as §2
Homo sapiens [13] = organism: Homo sapiens; test: Selectivity ratio of Kb for human adrenergic alpha1D receptor to Kb for human adrenergic alpha1A receptor; method in brief: as §2
[14] = molecular target: T5, Alpha-1A adrenergic receptor (Homo sapiens, UniProt P35348); test: Displacement of [125I]-HEAT from human adrenergic alpha1A receptor expressed in rat-1 cells; assay type: cell-based
T5 sequence (P35348 whole entry): T3 sequence (whole entry)

Homo sapiens [15] = organism: Homo sapiens; test: Selectivity ratio of Kb for human adrenergic alpha1D receptor to Kb for human 5-HT2A receptor; method in brief: as §2
[16] = molecular target: T6, Alpha-1D adrenergic receptor (Homo sapiens, UniProt P25100); test: Displacement of [125I]-HEAT from human adrenergic alpha1D receptor expressed in rat-1 cells; assay type: cell-based
T6 sequence (P25100 whole entry): T2 sequence (whole entry)

Homo sapiens [17] = organism: Homo sapiens; test: Selectivity ratio of Kb for human adrenergic alpha1B receptor to Kb for human 5-HT2A receptor; method in brief: as §2
Homo sapiens [18] = organism: Homo sapiens; test: Selectivity ratio of Kb for human adrenergic alpha1A receptor to Kb for human 5-HT2C receptor; method in brief: as §2
Homo sapiens [19] = organism: Homo sapiens; test: Selectivity ratio of Kb for human adrenergic alpha1B receptor to Kb for human 5-HT2C receptor; method in brief: as §2
[20] = molecular target: T7, Alpha-1B adrenergic receptor (Homo sapiens, UniProt P35368); test: Displacement of [125I]-HEAT from human adrenergic alpha1B receptor expressed in rat-1 cells; assay type: cell-based
T7 sequence (P35368 whole entry): T4 sequence (whole entry)

Homo sapiens [21] = organism: Homo sapiens; test: Selectivity ratio of Kb for human adrenergic alpha1D receptor to Kb for human 5-HT2C receptor; method in brief: as §2

## COc1cc2c3c(c1OC)-c1ccccc1C[C@H]3N(C)CC2
[1]
  Kb: 36.4 nM
  pKb: 7.44
[2]
  Selectivity ratio: 0.6
[3]
  Kb: 65.3 nM
  pKb: 7.18 to 7.26
Homo sapiens [4]
  Selectivity ratio: 2
[5]
  Kb: 165 nM
  pKb: 6.78
Homo sapiens [6]
  Selectivity ratio: 0.5
[7]
  Kb: 37.8 nM
  pKb: 7.31 to 7.42
[8]
  Kb: 60.6 nM
  pKb: 7.22
[9]
  Kb: 31 nM
  pKb: 7.51
Homo sapiens [10]
  Selectivity ratio: 1
Homo sapiens [11]
  Selectivity ratio: 1
Homo sapiens [12]
  Selectivity ratio: 3
Homo sapiens [13]
  Selectivity ratio: 4

## COc1cc2c3c(c1OC)-c1ccccc1C[C@@H]3N(C)CC2
[1]
  Kb: 30.9 nM
  pKb: 7.51
[2]
  Selectivity ratio: 0.4
[3]
  Kb: 84.3 nM
  pKb: 6.85 to 7.07
Homo sapiens [4]
  Selectivity ratio: 5
[5]
  Kb: 116 nM
  pKb: 6.94
Homo sapiens [6]
  Selectivity ratio: 0.5
[7]
  Kb: 67.1 nM
  pKb: 6.91 to 7.17
[8]
  Kb: 316 nM
  pKb: 6.5
[9]
  Kb: 41.7 nM
  pKb: 7.38
Homo sapiens [10]
  Selectivity ratio: 1
Homo sapiens [11]
  Selectivity ratio: 1
Homo sapiens [12]
  Selectivity ratio: 0.4
Homo sapiens [13]
  Selectivity ratio: 2

## CN1CCc2cc3c(c4c2[C@@H]1Cc1ccccc1-4)OCO3
[1]
  Kb: 76.9 nM
  pKb: 7.12
[2]
  Selectivity ratio: 2
[3]
  Kb: 42.9 nM
  pKb: 7.06 to 7.37
Homo sapiens [4]
  Selectivity ratio: 2
[5]
  Kb: 92.2 nM
  pKb: 7.04
Homo sapiens [6]
  Selectivity ratio: 2
[7]
  Kb: 86 nM
  pKb: 6.62 to 7.07
[8]
  Kb: 154 nM
  pKb: 6.81
[9]
  Kb: 92.7 nM
  pKb: 7.03
Homo sapiens [10]
  Selectivity ratio: 1
Homo sapiens [11]
  Selectivity ratio: 3
Homo sapiens [12]
  Selectivity ratio: 0.6
Homo sapiens [13]
  Selectivity ratio: 1

## CN1CCc2cc3c(c4c2[C@H]1Cc1ccccc1-4)OCO3
[1]
  Kb: 15.1 nM
  pKb: 7.82
[2]
  Selectivity ratio: 1
[14]
  Ki: 251 nM
[3]
  Kb: 10.8 nM
  pKb: 7.88 to 7.97
Homo sapiens [4]
  Selectivity ratio: 0.8
[5]
  Kb: 46 nM
  pKb: 7.34
Homo sapiens [15]
  Selectivity ratio: 3 to 4
[16]
  Ki: 631 nM
Homo sapiens [17]
  Selectivity ratio: 18 to 32
Homo sapiens [6]
  Selectivity ratio: 8
[7]
  Kb: 338 nM
  pKb: 6.38 to 6.47
Homo sapiens [18]
  Selectivity ratio: 18 to 32
[8]
  Kb: 266 nM
  pKb: 6.57
Homo sapiens [19]
  Selectivity ratio: 18 to 32
[9]
  Kb: 84 nM
  pKb: 7.08
[20]
  Ki: 3160 nM
Homo sapiens [10]
  Selectivity ratio: 6
Homo sapiens [11]
  Selectivity ratio: 32
Homo sapiens [12]
  Selectivity ratio: 0.2
Homo sapiens [21]
  Selectivity ratio: 3 to 4
Homo sapiens [13]
  Selectivity ratio: 0.1
